Results taken from ChEMBL document CHEMBL5055628, “Anticancer properties of indole derivatives as IsoCombretastatin A-4 analogues” (Eur J Med Chem, 2021).
Calls of active or inactive are those of the source. The calls are words filed in the database; no cut-off is given here.

What was measured:
[1] = Drug metabolism in human liver microsomes assessed as N-demethylated metabolite formation measured after 96 hrs by ESI-HRMS assay; assay type: ADME, Microsome
Procedure, shortened: (§1)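 Compound at 100 μM final incubated at 37 °C with rat or human liver microsomes (1 mg/mL protein, 10 mM buffer pH 7.4) plus NADPH-generating system (0.6 mM NADPNa4, 6.4 mM glucose-6-phosphate, 2 U/mL G6PDH). After 96 h, ethyl acetate extraction and HPLC-MS/MS (positive ESI, m/z 150–450, collision-induced dissociation) to identify metabolites.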

K-562R [2] = assay: Anticlonogenic activity against imatinib-resistant human K-562R cells assessed as reduction in number of cell colonies at 0.01 to 10 nM measured after 10 days by MTT reagent based colony formation assay; assay type: functional; conditions: dose 0.01-10 nM, time 10.0 day
Procedure, shortened: (§2)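 10^3 K562 cells (RPMI 1640, 10% FBS) or imatinib-resistant K562IR cells (RPMI 1640 with 25 mM HEPES, 10% FCS; kept in 1 μM imatinib, washed three times before use) grown 10 days in semisolid methylcellulose medium with 10% FBS, with or without compound. Colonies stained with 1 mg/mL MTT and image-analysed; three independent experiments, mean ± SD, two-way ANOVA with Tukey test.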

K562 [3] = assay: Induction of mitochondrial dysfunction in human K562 cells assessed as red aggregate formation at 50 nM measured after 48 hrs by JC-1 staining based flow cytometry (reference value: 98.3%); assay type: functional
K562 [4] = assay: Induction of mitochondrial dysfunction in human K562 cells assessed as green monomer formation at 5 nM measured after 48 hrs by JC-1 staining based flow cytometry (reference value: 1.3%); assay type: functional
K-562R [5] = assay: Anticlonogenic activity against imatinib-resistant human K-562R cells assessed as reduction of average size of cell colonies at 0.01 to 10 nM measured after 10 days by MTT reagent based colony formation assay; assay type: functional; conditions: dose 0.01-10 nM, time 10.0 day; procedure, shortened: as §2
[6] = Drug metabolism in rat liver microsomes assessed as hydroxylated metabolite formation measured after 96 hrs by ESI-HRMS assay; assay type: ADME, Microsome; procedure, shortened: as §1
[7] = Drug metabolism in human liver microsomes assessed as hydroxylated metabolite formation measured after 96 hrs by ESI-HRMS assay; assay type: ADME, Microsome; procedure, shortened: as §1
[8] = Metabolic stability in rat liver microsomes assessed as half life measured after 96 hrs by HPLC-MS/MS analysis; assay type: ADME, Microsome
Procedure, shortened: (§3)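 Compound (100 μM final) incubated at 37 °C with rat or human liver microsomes (1 mg/mL protein, pH 7.4) and NADPH-generating system; triplicate aliquots at 0–144 h quenched with isoCA-4 internal standard and ethyl acetate, quantified by HPLC-MS/MS against calibration curves.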

K562 [9] = assay: Induction of mitochondrial dysfunction in human K562 cells assessed as red aggregate formation at 10 nM measured after 48 hrs by JC-1 staining based flow cytometry (reference value: 98.3%); assay type: functional
K562 [10] = assay: Induction of mitochondrial dysfunction in human K562 cells assessed as red aggregate formation at 0.5 nM measured after 48 hrs by JC-1 staining based flow cytometry (reference value: 98.3%); assay type: functional
HCT-116 = assay: Cytotoxicity against human HCT-116 cells assessed as inhibition of cell growth measured after 72 hrs by CellTiter-Glo reagent based luminescence assay; assay type: functional; conditions: HCT-116, 72 h
Procedure, shortened: (§4)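 Cells (HCT-116 in McCoy's 5A; U87-MG in DMEM 4.5 g/L glucose; all with 10% serum, 1% glutamine, 37 °C, 5% CO2) seeded at 3 × 10³/well, treated after 24 h with 10 final concentrations by serial dilution; vehicle controls. After 72 h, CellTiter-Glo luminescence; IC50 from four- or five-parameter logistic fit, triplicate, mean of three experiments.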

HT-29 = assay: Cytotoxicity against human HT-29 cells assessed as inhibition of cell growth measured after 72 hrs by CellTiter-Glo reagent based luminescence assay; assay type: functional; conditions: HT-29, 72 h
Procedure, shortened: (§5)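 Cells seeded at 3 × 10³/well and grown 24 h. A549, MDA-MB231, K562 and K562R (doxorubicin-resistant) were in RPMI 1640; MiaPaCa2 and HT29 in DMEM (4.5 g/L glucose); all media had 10% FCS and 1% glutamine, at 37 °C and 5% CO₂. Cells got 10 final concentrations by serial dilution, with vehicle controls, for 72 h. CellTiter-Glo luminescence was read after 15 min. Triplicate runs; IC50 from four- or five-parameter logistic fits.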

A549 = assay: Cytotoxicity against human A549 cells assessed as inhibition of cell growth measured after 72 hrs by CellTiter-Glo reagent based luminescence assay; assay type: functional; conditions: A549, 72 h; procedure, shortened: as §5
[11] = Drug metabolism in rat liver microsomes assessed as N-demethylated metabolite formation measured after 96 hrs by ESI-HRMS assay; assay type: ADME, Microsome; procedure, shortened: as §1
K562 [12] = assay: Anticlonogenic activity against human K562 cells assessed as reduction in number of cell colonies at 0.05 to 10 nM measured after 10 days by MTT reagent based colony formation assay; assay type: functional; conditions: dose 0.05-10 nM, time 10.0 day; procedure, shortened: as §2
[13] = Metabolic stability in human liver microsomes assessed as half life measured after 96 hrs by HPLC-MS/MS analysis; assay type: ADME, Microsome; procedure, shortened: as §3
K562 [14] = assay: Cell cycle arrest in human K562 cells assessed as accumulation of cells in G2/M phase at 0.5 nM measured after 24 hrs by PI staining based flowcytometry; assay type: functional
Procedure, shortened: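 Exponentially growing K562 cells exposed to compound (0.5 and 1 nM) or DMSO alone for 24 h. DNA content stained with propidium iodide and cell-cycle distribution read by flow cytometry.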

K562 [15] = assay: Anticlonogenic activity against human K562 cells assessed as reduction in average size of cell colonies at 0.05 to 10 nM measured after 10 days by MTT reagent based colony formation assay; assay type: functional; conditions: dose 0.05-10 nM, time 10.0 day; procedure, shortened: as §2
K562 [16] = assay: Cytotoxicity against human K562 cells assessed as inhibition of cell growth measured after 72 hrs by CellTiter-Glo reagent based luminescence assay; assay type: functional; conditions: K562, 72 h; procedure, shortened: as §5
K562 [17] = assay: Induction of mitochondrial dysfunction in human K562 cells assessed as red aggregate formation at 5 nM measured after 48 hrs by JC-1 staining based flow cytometry (reference value: 98.3%); assay type: functional
K562 [18] = assay: Induction of mitochondrial dysfunction in human K562 cells assessed as green monomer formation at 10 nM measured after 48 hrs by JC-1 staining based flow cytometry (reference value: 1.3%); assay type: functional
K-562R [19] = assay: Anticlonogenic activity against imatinib-resistant human K-562R cells assessed as reduction of total surface of cell colonies at 0.01 to 10 nM measured after 10 days by MTT reagent based colony formation assay; assay type: functional; conditions: dose 0.01-10 nM, time 10.0 day; procedure, shortened: as §2
K-562R [20] = assay: Cytotoxicity against human K-562R cells assessed as inhibition of cell growth measured after 72 hrs by CellTiter-Glo reagent based luminescence assay; assay type: functional; procedure, shortened: as §5
K562 [21] = assay: Induction of mitochondrial dysfunction in human K562 cells assessed as green monomer formation at 0.5 nM measured after 48 hrs by JC-1 staining based flow cytometry (reference value: 1.3%); assay type: functional
MIA PaCa-2 = assay: Cytotoxicity against human MIA PaCa-2 cells assessed as inhibition of cell growth measured after 72 hrs by CellTiter-Glo reagent based luminescence assay; assay type: functional; conditions: MIA PaCa-2, 72 h; procedure, shortened: as §5
K562 [22] = assay: Induction of mitochondrial dysfunction in human K562 cells assessed as green monomer formation at 1 nM measured after 48 hrs by JC-1 staining based flow cytometry (reference value: 1.3%); assay type: functional
HT-1080 = assay: Cytotoxicity against human HT-1080 cells assessed as inhibition of cell growth measured after 72 hrs by CellTiter-Glo reagent based luminescence assay; assay type: functional; conditions: HT-1080, 72 h
[23] = Inhibition of porcine brain tubulin polymerization incubated for 30 mins followed by cooling on ice for 10 mins and measured by UV spectrometer assay; assay type: tissue-based, Sus scrofa
Procedure, shortened: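 Porcine brain tubulin (Shelanski isolation) in 0.1 M MES, 1.5 mM GTP, 1 mM EGTA, 1 mM β-ME, 1 mM MgCl2, pH 6.7, diluted to 1.5 mg/mL; ligand or DMSO 30 min at 20 °C, 10 min on ice. Assembly by 450 nm turbidity on 4→37 °C shift, plateau minus baseline vs no-ligand control (100%); IC50 from mono-exponential fit of ligand:tubulin ratio, three independent experiments.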

K562 [24] = assay: Anticlonogenic activity against human K562 cells assessed as reduction in total surface area of cell colonies at 0.05 to 10 nM measured after 10 days by MTT reagent based colony formation assay; assay type: functional; conditions: dose 0.05-10 nM, time 10.0 day; procedure, shortened: as §2
K562 [25] = assay: Induction of mitochondrial dysfunction in human K562 cells assessed as green monomer formation at 50 nM measured after 48 hrs by JC-1 staining based flow cytometry (reference value: 1.3%); assay type: functional
K562 [26] = assay: Induction of mitochondrial dysfunction in human K562 cells assessed as red aggregate formation at 1 nM measured after 48 hrs by JC-1 staining based flow cytometry (reference value: 98.3%); assay type: functional
U-87 MG = assay: Cytotoxicity against human U-87 MG cells assessed as inhibition of cell growth measured after 72 hrs by CellTiter-Glo reagent based luminescence assay; assay type: functional, U-87MG ATCC; procedure, shortened: as §4
MDA-MB-231 = assay: Cytotoxicity against human MDA-MB-231 cells assessed as inhibition of cell growth measured after 72 hrs by CellTiter-Glo reagent based luminescence assay; assay type: functional; conditions: MDA-MB-231, 72 h; procedure, shortened: as §5

## CCn1c(CO)cc2cc(N(C)c3nc(C)nc4ccccc34)ccc21
[1]
  Drug metabolism: Metabolite_Detected
K-562R [2]
  Activity: Active
K562 [3]
  Activity: 60%
K562 [4]
  Activity: 23.1%
K-562R [5]
  Activity: Active
[6]
  Drug metabolism: Metabolite_Detected
[7]
  Drug metabolism: Metabolite_Detected
[8]
  half-life: 140 h
K562 [9]
  Activity: 68.1%
K562 [10]
  Activity: 77.6%
HCT-116
  IC50: 0.08 nM
HT-29
  IC50: 0.84 nM
A549
  IC50: 0.7 nM
[11]
  Drug metabolism: Metabolite_Detected
K562 [12]
  Activity: Active
[13]
  half-life: 145 h
K562 [14]
  Activity: Active
K562 [15]
  Activity: Active
K562 [16]
  IC50: 0.26 nM
K562 [17]
  Activity: 75.8%
K562 [18]
  Activity: 31.2%
K-562R [19]
  Activity: Active
K-562R [20]
  IC50: 0.1 nM
K562 [21]
  Activity: 21.3%
MIA PaCa-2
  IC50: 0.09 nM
K562 [22]
  Activity: 22.3%
HT-1080
  IC50: 0.08 nM
[23]
  IC50: 1900 nM
K562 [24]
  Activity: Active
K562 [25]
  Activity: 39.2%
K562 [26]
  Activity: 76.9%
U-87 MG
  IC50: 0.51 nM
MDA-MB-231
  IC50: 0.25 nM
